Assay results published in ChEMBL document CHEMBL3232774, “Symmetric bis-chalcones as a new type of breast cancer resistance protein inhibitors with a mechanism different from that of chromones” (J Med Chem, 2014).

What was measured:
[1] = target: T1, ABCG2 (Homo sapiens, UniProt Q9UNQ0); experiment: Inhibition of ABCG2 (unknown origin) transfected in HEK293 cells assessed as inhibition of mitoxantrone efflux at 5 uM after 30 mins by flow cytometry relative to control; type: cell-based; conditions: HEK293 cells transfected with ABCG2, probe mitoxantrone
T1 sequence (Q9UNQ0 whole entry): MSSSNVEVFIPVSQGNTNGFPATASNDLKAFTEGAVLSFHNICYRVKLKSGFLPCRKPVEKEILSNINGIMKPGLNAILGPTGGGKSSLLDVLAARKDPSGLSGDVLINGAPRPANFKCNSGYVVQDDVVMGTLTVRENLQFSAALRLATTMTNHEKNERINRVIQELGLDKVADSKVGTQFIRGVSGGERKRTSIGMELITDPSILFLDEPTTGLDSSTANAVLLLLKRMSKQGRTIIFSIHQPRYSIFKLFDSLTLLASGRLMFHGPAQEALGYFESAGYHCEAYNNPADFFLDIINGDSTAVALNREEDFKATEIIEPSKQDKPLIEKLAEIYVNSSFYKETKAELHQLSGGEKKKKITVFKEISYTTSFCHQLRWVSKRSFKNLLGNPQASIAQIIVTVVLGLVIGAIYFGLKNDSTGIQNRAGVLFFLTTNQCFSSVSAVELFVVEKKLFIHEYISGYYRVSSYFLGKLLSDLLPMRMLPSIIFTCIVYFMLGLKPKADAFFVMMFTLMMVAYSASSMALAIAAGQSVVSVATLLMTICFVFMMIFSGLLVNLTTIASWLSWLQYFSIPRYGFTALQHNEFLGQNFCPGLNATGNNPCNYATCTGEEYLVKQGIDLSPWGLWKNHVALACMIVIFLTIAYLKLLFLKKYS
Summary of the method: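 HEK293-ABCG2 cells (1.5 × 10⁵/well, grown 48 h) exposed to 5 μM mitoxantrone for 30 min at 37 °C with compound (increasing concentrations up to 10 μM); washed, trypsinized, FL4 flow cytometry, ≥10 000 events.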

[2] = target: T2, Broad substrate specificity ATP-binding cassette transporter ABCG2 (Homo sapiens, UniProt Q9UNQ0); experiment: Inhibition of ABCG2 (unknown origin) transfected in HEK293 cells assessed as inhibition of mitoxantrone efflux after 30 mins by flow cytometry relative to control; type: cell-based
T2 sequence (Q9UNQ0 whole entry): T1 sequence (Q9UNQ0 whole entry)

[3] = target: T2, Broad substrate specificity ATP-binding cassette transporter ABCG2; experiment: Inhibition of ABCG2 (unknown origin) transfected in HEK293 cells assessed as inhibition of mitoxantrone efflux at 5 uM after 30 mins in presence of 0.1 uM (2E,2'E)-1,1'-(1,4-Phenylene)bis(3-(2,6-dimethoxyphenyl)-prop-2-en-1-one) by flow cytometry; type: cell-based
[4] = target: T2, Broad substrate specificity ATP-binding cassette transporter ABCG2; experiment: Inhibition of human ABCG2 transfected in Sf9 insect cells assessed as inhibition of basal ATPase activity in absence of substrate drug after 30 mins by colorimetry; conditions: sf9, 0.5 h
Summary of the method: (§1)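 Cholesterol-loaded membranes from Sf9 cells overexpressing human ABCG2 (0.5 mg/mL; 10 μg/sample) in 50 mM Tris-HCl, 50 mM NaCl, pH 8.0, with or without 0.33 mM orthovanadate, no transport substrate; started with 3.9 mM ATP-Mg, 30 min at 37 °C; stopped with SDS; phosphate released read with molybdate/ascorbic acid at 880 nm; vanadate-sensitive basal activity taken as 100%.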

[5] = target: ATP-dependent translocase ABCB1 (Homo sapiens, UniProt P08183); experiment: Inhibition of ABCB1 (unknown origin) transfected in mouse NIH/3T3 cells assessed as inhibition of mitoxantrone efflux up to 10 uM after 30 mins by flow cytometry relative to control; type: cell-based; conditions: nih/3t3, 0.5 h
Summary of the method: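 NIH-3T3-ABCB1 cells (1.5 × 10⁵/well, 48 h, kept in 60 ng/mL colchicine) were given 5 μM mitoxantrone for 30 min at 37 °C with bis-chalcone at 1 or 10 μM. Fluorescence was read by FL4 flow cytometry, ≥10 000 events. Inhibition was expressed relative to parental NIH-3T3 cells, whose maximal accumulation was taken as complete inhibition.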

[6] = test system: HEK293; experiment: Cytotoxicity against HEK293 cells overexpressing ABCG2 at 0.5 uM after 72 hrs by MTT assay; type: ADME, cell-based; conditions: human, hek293, 72 h
Summary of the method: (§2)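 HEK293-ABCG2 and vector-control HEK293-pcDNA3.1 cells were seeded at 1 × 10⁴/well and grown 24 h, then exposed 72 h to mitoxantrone (0–25 nM). ABCG2 cells were also given bis-chalcone at 0.1 or 0.5 μM. MTT was added for 4 h, formazan dissolved in DMSO/ethanol (1:1) and read at 570 nm. IC50 = mitoxantrone concentration giving 50% survival.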

[7] = target: Multidrug resistance-associated protein 1 (Homo sapiens, UniProt P33527); experiment: Inhibition of ABCC1 (unknown origin) transfected in HEK293 cells assessed as inhibition of calcein-AM efflux up to 10 uM after 30 mins by flow cytometry relative to control; type: cell-based; conditions: hek293, 0.5 h
Summary of the method: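 HEK293-ABCC1 cells (2 × 10⁵/well, kept in 200 μg/mL hygromycin B) were exposed to 0.2 μM calcein-AM for 30 min at 37 °C with bis-chalcone at 1 or 10 μM. Calcein was read by FL1 flow cytometry, ≥10 000 events. Inhibition was expressed relative to HEK293/pcDNA5 cells, whose maximal accumulation equals complete inhibition.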

[8] = test system: ATP-binding cassette sub-family G member 2 (Homo sapiens); experiment: Inhibition of ABCG2-mediated mitoxantrone efflux in mitoxantrone-selected human PANC1 cells overexpressing ABCG2; conditions: PANC-1
[9] = target: T2, Broad substrate specificity ATP-binding cassette transporter ABCG2; experiment: Inhibition of ABCG2 (unknown origin)-mediated mitoxantrone efflux transfected in HEK293 cells assessed as potentiation of mitoxantrone-induced cytotoxicity at 0.5 uM after 72 hrs by MTT assay; type: cell-based; conditions: hek293, 72 h; summary of the method: as §2
[10] = target: T3, ABCG2 ATPase (Homo sapiens, UniProt Q9UNQ0); experiment: Activation of human ABCG2 transfected in Sf9 insect cells assessed as stimulation of basal ATPase activity in absence of substrate drug after 30 mins by colorimetry; conditions: Sf9 insect cells transfected with human ABCG2, read-out: FC; summary of the method: as §1
T3 sequence (Q9UNQ0 whole entry): T1 sequence (Q9UNQ0 whole entry)

[11] = target: T3, ABCG2 ATPase; experiment: (§3) Inhibition of human ABCG2 ATPase activity transfected in Sf9 insect cells using quercetin as substrate after 30 mins by colorimetry relative to control; conditions: human, Sf9 insect cells transfected with human ABCG2, probe quercetin; read-out: Imax
Summary of the method: (§4)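 Vanadate-sensitive ATPase of cholesterol-loaded human ABCG2 Sf9 membranes (0.5 mg/mL; 10 μg/sample), 50 mM Tris-HCl/50 mM NaCl pH 8.0, with 2 μM quercetin. ATP-Mg 3.9 mM, 30 min, 37 °C. Phosphate measured colorimetrically at 880 nm. Coupled activity = total minus basal, taken as 100%. IC50 is the concentration giving 50% inhibition.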

[12] = target: T2, Broad substrate specificity ATP-binding cassette transporter ABCG2; experiment: as §3; summary of the method: as §4
[13] = test system: HEK293; experiment: Cytotoxicity against HEK293 cells after 72 hrs by MTT assay; type: cell-based; conditions: Homo sapiens, HEK293, 72 h; summary of the method: as §2
[14] = test system: HEK293; experiment: Cytotoxicity against HEK293 cells overexpressing ABCG2 after 72 hrs by MTT assay; type: ADME, cell-based; conditions: Homo sapiens, HEK293, 72 h; summary of the method: as §2

Sequence of Multidrug resistance-associated protein 1 (P33527 whole entry): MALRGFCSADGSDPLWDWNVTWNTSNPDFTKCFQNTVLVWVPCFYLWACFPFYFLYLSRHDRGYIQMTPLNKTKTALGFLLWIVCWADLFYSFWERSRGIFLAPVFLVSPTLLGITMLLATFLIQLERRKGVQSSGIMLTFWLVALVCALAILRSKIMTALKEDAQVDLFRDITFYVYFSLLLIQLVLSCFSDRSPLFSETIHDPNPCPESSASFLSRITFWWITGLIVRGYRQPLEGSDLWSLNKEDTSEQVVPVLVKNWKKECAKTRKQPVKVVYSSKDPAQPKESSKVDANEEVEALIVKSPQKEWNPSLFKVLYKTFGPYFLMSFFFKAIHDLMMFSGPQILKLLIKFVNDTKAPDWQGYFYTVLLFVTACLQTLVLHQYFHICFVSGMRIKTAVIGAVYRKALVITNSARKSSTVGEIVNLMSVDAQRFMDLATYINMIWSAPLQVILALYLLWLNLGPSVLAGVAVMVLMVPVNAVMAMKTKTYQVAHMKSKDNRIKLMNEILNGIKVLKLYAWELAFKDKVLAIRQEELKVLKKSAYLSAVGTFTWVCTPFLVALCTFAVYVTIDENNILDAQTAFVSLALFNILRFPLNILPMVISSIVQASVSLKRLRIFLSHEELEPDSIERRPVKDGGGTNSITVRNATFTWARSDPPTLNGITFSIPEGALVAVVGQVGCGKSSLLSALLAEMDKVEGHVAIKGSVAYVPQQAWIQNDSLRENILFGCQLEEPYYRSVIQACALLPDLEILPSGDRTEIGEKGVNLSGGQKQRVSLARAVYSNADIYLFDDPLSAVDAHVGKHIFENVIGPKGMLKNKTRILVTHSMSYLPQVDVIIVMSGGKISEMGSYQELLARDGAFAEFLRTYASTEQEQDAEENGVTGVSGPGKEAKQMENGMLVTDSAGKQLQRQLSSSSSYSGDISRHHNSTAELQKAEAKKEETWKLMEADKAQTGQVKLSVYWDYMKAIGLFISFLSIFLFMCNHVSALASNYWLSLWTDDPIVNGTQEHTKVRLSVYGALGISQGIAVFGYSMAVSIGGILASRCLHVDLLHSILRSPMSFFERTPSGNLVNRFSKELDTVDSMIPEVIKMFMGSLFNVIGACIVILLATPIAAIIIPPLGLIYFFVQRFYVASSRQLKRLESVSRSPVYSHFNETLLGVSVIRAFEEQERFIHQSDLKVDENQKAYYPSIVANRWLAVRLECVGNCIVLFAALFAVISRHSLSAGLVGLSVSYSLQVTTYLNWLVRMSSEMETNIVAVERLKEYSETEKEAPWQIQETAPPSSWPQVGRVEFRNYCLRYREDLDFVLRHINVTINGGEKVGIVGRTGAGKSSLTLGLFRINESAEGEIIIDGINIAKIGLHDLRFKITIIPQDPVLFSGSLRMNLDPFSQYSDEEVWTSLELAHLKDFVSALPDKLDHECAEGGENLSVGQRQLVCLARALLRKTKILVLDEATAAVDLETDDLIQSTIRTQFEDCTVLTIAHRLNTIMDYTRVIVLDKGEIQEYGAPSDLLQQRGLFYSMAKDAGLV
Sequence of ATP-dependent translocase ABCB1 (P08183 whole entry): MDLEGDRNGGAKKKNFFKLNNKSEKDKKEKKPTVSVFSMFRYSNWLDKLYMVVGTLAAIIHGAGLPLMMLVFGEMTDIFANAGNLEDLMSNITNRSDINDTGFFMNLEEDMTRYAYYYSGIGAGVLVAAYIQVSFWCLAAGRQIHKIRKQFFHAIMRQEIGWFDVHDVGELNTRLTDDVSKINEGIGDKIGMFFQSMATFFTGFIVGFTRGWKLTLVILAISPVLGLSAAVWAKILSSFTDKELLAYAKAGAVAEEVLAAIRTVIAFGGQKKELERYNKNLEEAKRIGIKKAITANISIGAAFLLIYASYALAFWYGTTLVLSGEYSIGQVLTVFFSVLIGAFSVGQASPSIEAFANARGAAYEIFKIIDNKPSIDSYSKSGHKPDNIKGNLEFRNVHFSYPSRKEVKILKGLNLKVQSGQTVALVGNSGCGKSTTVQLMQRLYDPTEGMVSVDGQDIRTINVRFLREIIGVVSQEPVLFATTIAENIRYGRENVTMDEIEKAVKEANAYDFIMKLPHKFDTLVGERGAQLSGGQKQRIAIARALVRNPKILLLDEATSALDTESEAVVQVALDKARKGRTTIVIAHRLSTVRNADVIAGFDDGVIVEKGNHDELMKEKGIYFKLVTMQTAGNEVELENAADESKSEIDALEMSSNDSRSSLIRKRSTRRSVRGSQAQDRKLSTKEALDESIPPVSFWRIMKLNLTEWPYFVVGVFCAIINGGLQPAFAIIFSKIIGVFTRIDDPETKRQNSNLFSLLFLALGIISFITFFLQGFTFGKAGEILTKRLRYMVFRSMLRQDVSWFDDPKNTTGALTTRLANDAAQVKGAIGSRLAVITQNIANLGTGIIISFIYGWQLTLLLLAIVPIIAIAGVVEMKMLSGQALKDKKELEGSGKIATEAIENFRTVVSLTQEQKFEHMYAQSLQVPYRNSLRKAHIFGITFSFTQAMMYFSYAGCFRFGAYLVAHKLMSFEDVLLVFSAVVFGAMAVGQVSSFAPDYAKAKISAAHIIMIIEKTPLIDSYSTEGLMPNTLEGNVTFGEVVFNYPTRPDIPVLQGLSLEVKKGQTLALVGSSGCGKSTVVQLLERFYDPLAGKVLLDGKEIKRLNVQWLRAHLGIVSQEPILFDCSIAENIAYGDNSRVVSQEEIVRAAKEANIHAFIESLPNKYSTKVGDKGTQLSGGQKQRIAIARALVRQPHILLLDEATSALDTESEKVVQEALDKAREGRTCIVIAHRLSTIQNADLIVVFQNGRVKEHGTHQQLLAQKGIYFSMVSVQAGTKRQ

Row | SMILES | inhibition at 0.5 h, 5 µM [1] | EC50 [2] | further results
1 | COc1ccc(/C=C/C(=O)c2ccc(C(=O)/C=C/c3ccc(OC)c(OC)c3)cc2)cc1OC | 63% | 2100 nM | 
2 | COc1ccc2[nH]cc(CCNC(=O)c3cc(=O)c4c(OCc5ccc(Br)cc5)cccc4o3)c2c1 |  | 94 nM | EC50 [3]: 31 nM; inhibition (INH) [4]: Active
3 | O=C(/C=C/c1ccccc1)c1ccc(C(=O)/C=C/c2ccccc2)cc1 | 13% |  | 
4 | COc1ccc(/C=C/C(=O)c2ccc(C(=O)/C=C/c3ccc(OC)cc3)cc2)cc1 | 18% |  | 
5 | COc1cc(/C=C/C(=O)c2ccc(C(=O)/C=C/c3cc(OC)c(OC)c(OC)c3)cc2)cc(OC)c1OC | 43% |  | 
6 | O=C(/C=C/c1ccc2c(c1)OCO2)c1ccc(C(=O)/C=C/c2ccc3c(c2)OCO3)cc1 | 11% |  | 
7 | COc1ccc(OC)c(/C=C/C(=O)c2ccc(C(=O)/C=C/c3cc(OC)ccc3OC)cc2)c1 | 96% | 700 nM | 
8 | O=C(/C=C/c1ccc2ccccc2c1)c1ccc(C(=O)/C=C/c2ccc3ccccc3c2)cc1 | 7% |  | 
9 | O=C(/C=C/c1cccc2ccccc12)c1ccc(C(=O)/C=C/c2cccc3ccccc23)cc1 | 13% |  | 
10 | COc1cc(OC)c(OC)cc1/C=C/C(=O)c1ccc(C(=O)/C=C/c2cc(OC)c(OC)cc2OC)cc1 | 96% | 300 nM | 
11 | O=C(O)c1ccc(/C=C/C(=O)c2ccc(C(=O)/C=C/c3ccc(C(=O)O)cc3)cc2)cc1 | 2% |  | 
12 | COc1cc(OC)c(/C=C/C(=O)c2ccc(C(=O)/C=C/c3c(OC)cc(OC)cc3OC)cc2)c(OC)c1 | 92% | 400 nM | 
13 | COc1cc(/C=C/C(=O)c2ccc(C(=O)/C=C/c3ccc(O)c(OC)c3)cc2)ccc1O | 0% |  | 
14 | O=C(/C=C/c1ccc2nccnc2c1)c1ccc(C(=O)/C=C/c2ccc3nccnc3c2)cc1 | 18% |  | 
15 | CN(C)c1ccc(/C=C/C(=O)c2ccc(C(=O)/C=C/c3ccc(N(C)C)cc3)cc2)cc1 | 34% |  | 
16 | CN(C)c1ccc(/C=C/C(=O)c2ccc(C(=O)/C=C/c3ccc(N(C)C)c4ccccc34)cc2)c2ccccc12 | 17% |  | 
17 | COc1ccc(/C=C/C(=O)c2ccc(C(=O)/C=C/c3ccc(OC)c(OC)c3OC)cc2)c(OC)c1OC | 86% | 1400 nM | 

Row | SMILES | inhibition at 0.5 h, 5 µM [1] | EC50 [2] | further results
18 | COc1ccc(C(=O)/C=C/c2ccc(/C=C/C(=O)c3ccc(OC)cc3)cc2)cc1 | 27% |  | 
19 | COc1cc(C(=O)/C=C/c2ccc(/C=C/C(=O)c3cc(OC)c(OC)c(OC)c3)cc2)cc(OC)c1OC | 73% | 1100 nM | 
20 | COc1cccc(C(=O)/C=C/c2ccc(/C=C/C(=O)c3cccc(OC)c3)cc2)c1 | 73% | 2300 nM | 
21 | COc1ccc(C(=O)/C=C/c2ccc(/C=C/C(=O)c3ccc(OC)c(OC)c3)cc2)cc1OC | 97% | 800 nM | 
22 | COc1ccc(C(=O)/C=C/c2ccc(/C=C/C(=O)c3ccc(OC)cc3OC)cc2)c(OC)c1 | 86% | 900 nM | 
23 | O=C(/C=C/c1ccc(/C=C/C(=O)c2ccc3c(c2)OCO3)cc1)c1ccc2c(c1)OCO2 | 19% |  | 
24 | COc1ccc(OC)c(C(=O)/C=C/c2ccc(/C=C/C(=O)c3cc(OC)ccc3OC)cc2)c1 | 74% | 1300 nM | 
25 | O=C(/C=C/c1ccc(/C=C/C(=O)c2ccc3ccccc3c2)cc1)c1ccc2ccccc2c1 | 45% |  | 
26 | COc1cc(OC)cc(C(=O)/C=C/c2ccc(/C=C/C(=O)c3cc(OC)cc(OC)c3)cc2)c1 | 78% | 500 nM | inhibition (INH) [5]: Not Active; Activity [6]: Non-toxic; inhibition (INH) [7]: Not Active; EC50 [8]: 210 nM; inhibition (INH) [9]: Active; fold induction at 0.5 h [10]: 1.8; inhibition (INH) [4]: Not Active; Emax at 0.5 h [11]: 72%; IC50 [12]: 270 nM
27 | O=C(/C=C/c1ccc(/C=C/C(=O)c2cccc3ccccc23)cc1)c1cccc2ccccc12 | 23% |  | 
28 | O=C(/C=C/c1ccc(/C=C/C(=O)c2ccccc2)cc1)c1ccccc1 | 25% |  | 
29 | COc1ccccc1C(=O)/C=C/c1ccc(/C=C/C(=O)c2ccccc2OC)cc1 | 95% | 1100 nM | 
30 | COc1cc(OC)c(C(=O)/C=C/c2ccc(/C=C/C(=O)c3cc(OC)c(OC)cc3OC)cc2)cc1OC | 41% |  | 
31 | O=C(O)c1ccc(C(=O)/C=C/c2ccc(/C=C/C(=O)c3ccc(C(=O)O)cc3)cc2)cc1 | 0% |  | 
32 | COc1cc(OC)c(C(=O)/C=C/c2ccc(/C=C/C(=O)c3c(OC)cc(OC)cc3OC)cc2)c(OC)c1 | 66% | 1800 nM | 
33 | COc1cc(C(=O)/C=C/c2ccc(/C=C/C(=O)c3ccc(O)c(OC)c3)cc2)ccc1O | 28% |  | 
34 | O=C1c2c(O)ccc(O)c2C(=O)c2c(NCCNCCO)ccc(NCCNCCO)c21 [MITOXANTRONE] |  |  | IC50 [13]: 10 nM; IC50 [14]: 26.6 nM
